Data as given in ChEMBL document CHEMBL1158343, “Synthesis, antimicrobial and antiviral evaluation of substituted imidazole derivatives” (Eur J Med Chem, 2009).
In brackets after ≈: the same amount, converted by molar mass.

Tests used:
[1] = test system: Respiratory syncytial virus; test: Antiviral activity against RSV infected in human HeLa cells assessed as reduction in virus-induced cytopathogenicity after 3 days; format: functional, organism-based; conditions: 72 h
[2] = test system: Vesicular stomatitis virus; test: Antiviral activity against VSV infected in human HeLa cells assessed as reduction in virus-induced cytopathogenicity after 3 days; format: functional, organism-based; conditions: 72 h
[3] = test system: Bacillus subtilis; test: Antimicrobial activity against Bacillus subtilis after 24 hrs by tube dilution method; format: functional
Procedure, shortened: (§1)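 Tube dilution in DMSO (stock 100 mg/ml) with serial dilutions; incubation 37 °C for 48 h for C. albicans (other organisms' times truncated in text). MIC read as lowest concentration inhibiting visible growth. Norfloxacin (bacteria) and fluconazole (fungi) as reference drugs.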

[4] = Cytotoxicity against human HeLa cells assessed as alteration in cell morphology; format: cell-based
Procedure, shortened: (§2)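 Uninfected cell cultures tested in parallel with the CPE-reduction antiviral assay; cells grown to confluency, then serial compound dilutions added and incubated at 37 °C (3 days in the parallel antiviral set-up). Read-out is microscopic examination of morphology; value is the minimum cytotoxic concentration, the lowest causing a microscopically detectable alteration of normal cell morphology.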

[5] = test system: Candida albicans; test: Antimicrobial activity against Candida albicans after 48 hrs by tube dilution method; format: functional; procedure, shortened: as §1
[6] = test system: Vesicular stomatitis virus; test: Antiviral activity against VSV infected in human HEL cells assessed as reduction in virus-induced cytopathogenicity after 3 days; format: functional, organism-based; conditions: 72 h
[7] = test system: Human alphaherpesvirus 1; test: Antiviral activity against thymidine kinase-deficient acyclovir-resistant HSV1 KOS infected in human HEL cells assessed as reduction in virus-induced cytopathogenicity after 3 days; format: functional, organism-based; conditions: Human alphaherpesvirus 1, KOS, 72 h
[8] = test system: Staphylococcus aureus; test: Antimicrobial activity against Staphylococcus aureus after 24 hrs by tube dilution method; format: functional; procedure, shortened: as §1
[9] = test system: Coxsackievirus B4; test: Antiviral activity against Coxsackievirus B4 infected in african green monkey Vero cells assessed as reduction in virus-induced cytopathogenicity after 3 days; format: functional, organism-based; conditions: Enterovirus B, 72 h
[10] = test system: Coxsackievirus B4; test: Antiviral activity against Coxsackievirus B4 infected in human HeLa cells assessed as reduction in virus-induced cytopathogenicity after 3 days; format: functional, organism-based; conditions: Enterovirus B, 72 h
[11] = test system: Mammalian orthoreovirus 1; test: Antiviral activity against Reovirus 1 infected in african green monkey Vero cells assessed as reduction in virus-induced cytopathogenicity after 3 days; format: functional, organism-based; conditions: Mammalian orthoreovirus 1, Vero, 72 h
[12] = test system: Aspergillus niger; test: Antimicrobial activity against Aspergillus niger after 7 days by tube dilution method; format: functional; conditions: 168 h; procedure, shortened: as §1
[13] = test system: Human alphaherpesvirus 1; test: Antiviral activity against HSV1 KOS infected in human HEL cells assessed as reduction in virus-induced cytopathogenicity after 3 days; format: functional, organism-based; conditions: Human alphaherpesvirus 1, KOS, 72 h
[14] = test system: Human alphaherpesvirus 2; test: Antiviral activity against HSV2 G infected in human HEL cells assessed as reduction in virus-induced cytopathogenicity after 3 days; format: functional, organism-based; conditions: Human alphaherpesvirus 2, strain G, 72 h
[15] = test system: Punta Toro virus; test: Antiviral activity against Punta Toro virus infected in african green monkey Vero cells assessed as reduction in virus-induced cytopathogenicity after 3 days; format: functional, organism-based; conditions: 72 h
[16] = test system: Human respirovirus 3; test: Antiviral activity against Parainfluenza-3 virus infected in african green monkey Vero cells assessed as reduction in virus-induced cytopathogenicity after 3 days; format: functional, organism-based; conditions: Human respirovirus 3, Vero, 72 h
[17] = Cytotoxicity against human HEL cells assessed as alteration in cell morphology; format: cell-based; procedure, shortened: as §2
[18] = test system: Sindbis virus; test: Antiviral activity against Sindbis virus infected in african green monkey Vero cells assessed as reduction in virus-induced cytopathogenicity after 3 days; format: functional, organism-based; conditions: 72 h
[19] = Cytotoxicity against african green monkey Vero cells assessed as alteration in cell morphology; format: cell-based; conditions: chlorocebus sabaeus; procedure, shortened: as §2
[20] = test system: Escherichia coli; test: Antimicrobial activity against Escherichia coli after 24 hrs by tube dilution method; format: functional; procedure, shortened: as §1

| Structure (SMILES) | EC50 [1] [µg/mL] | EC50 [2] [µg/mL] | MBC [3] [µM] | MIC [3] [µM] | MCC [4] [µg/mL] | MFC [5] [µM] | MIC [5] [µM] | EC50 [6] [µg/mL] | EC50 [7] [µg/mL] | MBC [8] [µM] | MIC [8] [µM] | EC50 [9] [µg/mL] | EC50 [10] [µg/mL] | EC50 [11] [µg/mL] | MFC [12] [µM] | MIC [12] [µM] | EC50 [13] [µg/mL] | EC50 [14] [µg/mL] | EC50 [15] [µg/mL] | EC50 [16] [µg/mL] | further results |
| --- | --- | --- | --- | --- | --- | --- | --- | --- | --- | --- | --- | --- | --- | --- | --- | --- | --- | --- | --- | --- | --- |
| O=C(c1ccccc1Br)n1ccnc1-c1ccccc1[N+](=O)[O-] | > 100 | > 100 | 268 (≈ 99.7 µg/mL) | 2 (≈ 0.744 µg/mL) | > 100 | 268 (≈ 99.7 µg/mL) | 33 (≈ 12.3 µg/mL) | > 100 | > 100 | 268 (≈ 99.7 µg/mL) | 2 (≈ 0.744 µg/mL) | > 100 | > 100 | > 100 | 67 (≈ 24.9 µg/mL) | 4 (≈ 1.49 µg/mL) | > 100 | > 100 | > 100 | > 100 | MCC [17]: > 100 µg/mL; EC50 [18]: > 100 µg/mL; MCC [19]: > 100 µg/mL; MBC [20]: 268 µM (≈ 99.7 µg/mL); MIC [20]: 33 µM (≈ 12.3 µg/mL) |
| O=C(c1ccccc1Br)n1ccnc1-c1ccc([N+](=O)[O-])cc1 | > 100 | > 100 | 33 (≈ 12.3 µg/mL) | 4 (≈ 1.49 µg/mL) | > 100 | 134 (≈ 49.9 µg/mL) | 16 (≈ 5.95 µg/mL) | > 100 | > 100 | 16 (≈ 5.95 µg/mL) | 2 (≈ 0.744 µg/mL) | > 100 | > 100 | > 100 | 67 (≈ 24.9 µg/mL) | 4 (≈ 1.49 µg/mL) | > 100 | > 100 | > 100 | > 100 | MCC [17]: > 100 µg/mL; EC50 [18]: > 100 µg/mL; MCC [19]: > 100 µg/mL; MBC [20]: 33 µM (≈ 12.3 µg/mL); MIC [20]: 4 µM (≈ 1.49 µg/mL) |
| O=C(c1ccc([N+](=O)[O-])cc1)n1ccnc1-c1ccc([N+](=O)[O-])cc1 | > 20 | > 20 | 295 (≈ 99.8 µg/mL) | 36 (≈ 12.2 µg/mL) | 100 | 147 (≈ 49.7 µg/mL) | 18 (≈ 6.09 µg/mL) | > 100 | 45 (≈ 133 µM) | 295 (≈ 99.8 µg/mL) | 73 (≈ 24.7 µg/mL) | > 100 | > 20 | > 100 | 147 (≈ 49.7 µg/mL) | 18 (≈ 6.09 µg/mL) | 59 (≈ 174 µM) | 50 (≈ 148 µM) | > 100 | > 100 | MCC [17]: > 100 µg/mL; EC50 [18]: > 100 µg/mL; MCC [19]: > 100 µg/mL; MBC [20]: 295 µM (≈ 99.8 µg/mL); MIC [20]: 73 µM (≈ 24.7 µg/mL) |
| COc1ccc(-c2nccn2C(=O)c2ccc([N+](=O)[O-])cc2)cc1 | > 100 | > 100 | 18 (≈ 5.82 µg/mL) | 2 (≈ 0.647 µg/mL) | > 100 | 147 (≈ 47.5 µg/mL) | 18 (≈ 5.82 µg/mL) | > 100 | > 100 | 18 (≈ 5.82 µg/mL) | 2 (≈ 0.647 µg/mL) | > 100 | > 100 | > 100 | 147 (≈ 47.5 µg/mL) | 9 (≈ 2.91 µg/mL) | > 100 | > 100 | > 100 | > 100 | MCC [17]: > 100 µg/mL; EC50 [18]: > 100 µg/mL; MCC [19]: > 100 µg/mL; MBC [20]: 147 µM (≈ 47.5 µg/mL); MIC [20]: 18 µM (≈ 5.82 µg/mL) |
| O=C(c1ccccc1Br)n1ccnc1-c1ccccc1Cl | > 100 | > 100 | 268 (≈ 96.9 µg/mL) | 69 (≈ 25 µg/mL) | > 100 | 138 (≈ 49.9 µg/mL) | 17 (≈ 6.15 µg/mL) | > 100 | > 100 | 268 (≈ 96.9 µg/mL) | 69 (≈ 25 µg/mL) | > 100 | > 100 | > 100 | 138 (≈ 49.9 µg/mL) | 8 (≈ 2.89 µg/mL) | > 100 | > 100 | > 100 | > 100 | MCC [17]: > 100 µg/mL; EC50 [18]: > 100 µg/mL; MCC [19]: > 100 µg/mL; MBC [20]: 268 µM (≈ 96.9 µg/mL); MIC [20]: 69 µM (≈ 25 µg/mL) |
| O=C(c1ccc([N+](=O)[O-])cc1)n1ccnc1-c1cccc(Cl)c1 | > 100 | > 100 | 305 (≈ 100 µg/mL) | 38 (≈ 12.5 µg/mL) | > 100 | 304 (≈ 99.6 µg/mL) | 38 (≈ 12.5 µg/mL) | > 100 | > 100 | 305 (≈ 100 µg/mL) | 38 (≈ 12.5 µg/mL) | > 100 | > 100 | > 100 | 152 (≈ 49.8 µg/mL) | 19 (≈ 6.23 µg/mL) | > 100 | > 100 | > 100 | > 100 | MCC [17]: > 100 µg/mL; EC50 [18]: > 100 µg/mL; MCC [19]: > 100 µg/mL; MBC [20]: 305 µM (≈ 100 µg/mL); MIC [20]: 38 µM (≈ 12.5 µg/mL) |
| O=C(c1ccccc1Br)n1ccnc1-c1cccc([N+](=O)[O-])c1 | > 100 | > 100 | 268 (≈ 99.7 µg/mL) | 33 (≈ 12.3 µg/mL) | > 100 | 268 (≈ 99.7 µg/mL) | 16 (≈ 5.95 µg/mL) | > 100 | > 100 | 33 (≈ 12.3 µg/mL) | 4 (≈ 1.49 µg/mL) | > 100 | > 100 | > 100 | 67 (≈ 24.9 µg/mL) | 16 (≈ 5.95 µg/mL) | > 100 | > 100 | > 100 | > 100 | MCC [17]: > 100 µg/mL; EC50 [18]: > 100 µg/mL; MCC [19]: > 100 µg/mL; MBC [20]: 16 µM (≈ 5.95 µg/mL); MIC [20]: 2 µM (≈ 0.744 µg/mL) |
| COc1ccc(-c2nccn2C(=O)c2ccccc2Br)cc1 | > 100 | > 100 | 628 (≈ 224 µg/mL) | 16 (≈ 5.72 µg/mL) | > 100 | 134 (≈ 47.9 µg/mL) | 16 (≈ 5.72 µg/mL) | > 100 | > 100 | 134 (≈ 47.9 µg/mL) | 16 (≈ 5.72 µg/mL) | > 100 | > 100 | > 100 | 134 (≈ 47.9 µg/mL) | 16 (≈ 5.72 µg/mL) | > 100 | > 100 | > 100 | > 100 | MCC [17]: > 100 µg/mL; EC50 [18]: > 100 µg/mL; MCC [19]: > 100 µg/mL; MBC [20]: 628 µM (≈ 224 µg/mL); MIC [20]: 33 µM (≈ 11.8 µg/mL) |
| O=C(c1ccccc1Br)n1ccnc1-c1ccc(Cl)cc1 | > 100 | > 100 | 17 (≈ 6.15 µg/mL) | 2 (≈ 0.723 µg/mL) | > 100 | 138 (≈ 49.9 µg/mL) | 17 (≈ 6.15 µg/mL) | > 100 | > 100 | 17 (≈ 6.15 µg/mL) | 2 (≈ 0.723 µg/mL) | > 100 | > 100 | > 100 | 69 (≈ 25 µg/mL) | 8 (≈ 2.89 µg/mL) | > 100 | > 100 | > 100 | > 100 | MCC [17]: > 100 µg/mL; EC50 [18]: > 100 µg/mL; MCC [19]: > 100 µg/mL; MBC [20]: 17 µM (≈ 6.15 µg/mL); MIC [20]: 2 µM (≈ 0.723 µg/mL) |
